STEP inh: inhibitors of human striatal-enriched phosphatase STEP | AID 588621 | inhibition, % at 20 µM | 0.25% of 360,000 active | P54829 | recombinant STEP, OMFP fluorogenic substrate, fluorescence;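 active = inhibition at 20 µM, scaled per plate between control wells, above about 37%, limit read from the data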;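 note: 0% = DMSO with enzyme and substrate and 100% = substrate only without enzyme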
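System: STEP (striatal-enriched tyrosine phosphatase) enzyme, cell-free; medium: Bis-Tris pH 6.0 buffer with DTT, detergent; dosing: 20 µM, 1% DMSO; times: reaction 20 min, ambient temperature; detection: fluorescence, 480/540 nm; read-out basis: normalized % inhibition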
Rpn11 block: blocks the human proteasome subunit Rpn11 | 0.59% of 360,000 active | inhibition, % at 20 µM | human 26S proteasome, Ub4-pepOG fluorescence polarization; 20S core pre-blocked with epoxomicin;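 active = inhibition at 20 µM, scaled to each plate's controls, above about 33%, limit read from the data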
LMPTP inh: blocks human LMPTP phosphatase | inhibition, % at 20 µM | recombinant LMPTP-A, OMFP fluorogenic substrate, fluorescence intensity | P24666 | 0.22% of 360,000 active;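 active = compounds that cut the enzyme signal by at least half of the control window in the single-dose screen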;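 note: plate controls were DMSO wells with enzyme plus substrate for no effect and substrate without enzyme for full effect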
Target sequence (P24666 whole entry, looked up): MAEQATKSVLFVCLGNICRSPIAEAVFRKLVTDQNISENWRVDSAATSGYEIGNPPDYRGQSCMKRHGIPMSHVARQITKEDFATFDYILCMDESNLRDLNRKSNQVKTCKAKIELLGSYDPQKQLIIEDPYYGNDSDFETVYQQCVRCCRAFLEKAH
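material = LMPTP-A | quantity = 0.625 nM enzyme | reagent = OMFP substrate, 400 µM final | buffer or medium = Bis-Tris pH 6.0, DTT, detergent | detection = endpoint fluorescence intensity from OMFP dephosphorylation | dosing = single 20 µM dose | read-out basis = % inhibition relative to no-enzyme and uninhibited control wells | control set = no-enzyme and uninhibited controls | timing = 50 min at room temperature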
SUMO1-SIM PPI: alters human SUMO1 binding to SIM partners; 0.33% of 360,000 active; SUMO1 binding to a labelled peptide, TR-FRET, 1 h; inhibition, % at 20 µM; in the data active = inhibition above about 37%
Target sequence (P63165 whole entry, looked up): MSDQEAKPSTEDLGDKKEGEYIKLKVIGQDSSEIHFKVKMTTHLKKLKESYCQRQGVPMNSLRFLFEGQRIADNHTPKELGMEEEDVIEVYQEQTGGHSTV
Scp1 inh: inhibitors of human Scp-1 phosphatase. Q9GZU7. Recombinant Scp1, phosphopeptide, malachite green phosphate absorbance. inhibition, % at 20 µM. 0.88% of 340,000 active. AID 493091;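 active = inhibition above about 50% at 20 µM, limit read from the data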;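 note: plate controls were DMSO wells with enzyme for no effect and wells lacking enzyme for full effect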
Target sequence (Q9GZU7 76-261 limits assumed): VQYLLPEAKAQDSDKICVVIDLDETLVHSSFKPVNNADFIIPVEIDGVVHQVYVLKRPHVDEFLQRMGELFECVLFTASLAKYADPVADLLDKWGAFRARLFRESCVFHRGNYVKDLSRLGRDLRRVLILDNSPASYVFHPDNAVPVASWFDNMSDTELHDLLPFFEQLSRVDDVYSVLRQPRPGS
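Assay system: SCP-1 catalytic fragment, aa 76-261 | Buffer or medium: Tris acetate buffer pH 5.5 with MgCl2 and Tween-20 | Compound: One concentration, 20 µM, with 1.0% DMSO | Also added: Phospho 17-mer peptide substrate | Signal: Absorbance at 630 nm | Incubation: 45 min enzyme reaction at room temperature | Measure: % inhibition of SCP-1 phosphate liberation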
DNMT1 block: DNMT1 (human) enzyme inhibition | P26358 | inhibition (reported as % activation of signal), % at 10 µM | 0.83% of 360,000 active | DNMT1 molecular beacon, Hinp1I cleavage, fluorescence; in the data active = inhibition above about 50%
DNMT1 interf DR: shows spectral interference in the DNMT1 beacon assay. shares compounds with DNMT1 block. IC50, µM. 200 tested, under 10 active. molecular beacon fluorescence, spectral interference counter-screen; call rule not given here
DNMT1 inh conf: DNMT1 inhibition confirmation, single concentration; DNMT1 molecular beacon HinP1I cleavage, fluorescence; 8% of 2,300 active; inhibition, % at 10 µM; shares compounds with DNMT1 block; AID 602385;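 active = average inhibition of at least 30% in the single-concentration confirmation test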
DNMT1 interf: shows spectral interference in the DNMT1 beacon assay. shares compounds with DNMT1 block. DNMT1 molecular beacon spectral interference counterscreen, fluorescence 485/520. activation (fluorescence interference), % at 10 µM. 1% of 2,300 active;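 active = activation of at least 30% at 10 µM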;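 note: DNMT1 catalytic domain with a HinP1I cleavage step and a FAM/dabcyl DNA beacon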
Rpn11 confirm: confirmation of human proteasome Rpn11 inhibitors | shares compounds with Rpn11 block | purified human 26S proteasome, Ub4-pepOG fluorescence polarization; proteasome pretreated with epoxomicin | inhibition, % at 20 µM | 29% of 1,900 active
MMP-2 inh: blocks human MMP-2, flagging nonselective RPN11 hits | inhibition, % at 20 µM | 4% of 1,900 active | recombinant MMP-2, FRET peptide cleavage fluorescence | shares compounds with Rpn11 block | AID 602330;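 note: human MMP-2 activated beforehand with APMA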
Thrombin inh: blocks bovine thrombin, flagging nonselective RPN11 hits | inhibition, % at 20 µM | shares compounds with Rpn11 block | bovine thrombin cleavage of Ub4-pepOG, fluorescence polarization | 13% of 1,900 active;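 active = mean inhibition at least 40% at 20 µM, or signal 3 deviations below plate average, so some actives read negative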;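 note: plate controls were thrombin with DMSO for no effect and buffer wells lacking thrombin for full effect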
Numbers without * were called inactive; x = no result given; + = active, no number. Most compounds without a hit are left out; they make up all but 2.3% or so of the library. Cut-off read from the data, not from the text of the source, unless noted: active = inhibition above about 40%; inactive = the rest.

SMILES	STEP inh	Rpn11 block	LMPTP inh	SUMO1-SIM PPI	Scp1 inh	DNMT1 block	DNMT1 inh conf	DNMT1 interf	Rpn11 confirm	MMP-2 inh	Thrombin inh	others
N[C@@H](Cc1cc(I)c(Oc2cc(I)c(O)c(I)c2)c(I)c1)C(=O)O	x	x	x	x	32	x	x	x	x	x	x
Cc1ccc(-c2nn(CC(=O)NCc3cc(-c4nn(C)c(=O)c5ccccc45)ccc3C)c(=O)c3ccccc23)cc1	7	80*	22	0	4	57*	0	-5	7	-20	-3
CCC(c1nnnn1Cc1ccco1)N1CCC(C(N)=O)CC1 (centres undefined)	0	-1	-4	1	-2	10	x	x	x	x	x
CCc1ccccc1NC(=S)N(CCN1CCCCC1)Cc1ccco1	6	0	-3	1	-7	-1	x	x	x	x	x
CCc1c(Cl)nc(N)nc1Nc1ccccc1C	-3	76*	0	-1	-10	75*	1	2	-31	-14	-19
Cc1cccc2cc(/C=N/NC(=O)c3ccncc3)c(Cl)nc12	-3	-3	-1	-2	-11	0	x	x	x	x	x
COc1ccc(-c2cc(C(=O)Nc3cc(Cl)ccc3O)no2)cc1	14	51*	66*	-1	-4	54*	1	7	12	-7	-5
COc1ccc(N2C3=C(C(=O)CC(C)(C)C3)C(c3ccccc3OC)C3=C2CC(C)(C)CC3=O)cc1	0	0	1	-7	-10	-8	x	x	x	x	x
COc1ccc(OCCCC(=O)Nc2nc(C)c(C(C)=O)s2)cc1	-2	-3	-1	-5	-6	-2	x	x	x	x	x
CON(C)C(=O)CC1(CN(Cc2ccccc2)C(=O)OC(C)(C)C)CCCCC1	3	2	2	6	-6	5	x	x	x	x	x
Cc1ccc(S(=O)(=O)NC(CC(C)C)C(=O)N2CCN(C/C=C/c3ccccc3)CC2)cc1 (centres undefined)	0	6	2	-2	-10	-12	x	x	x	x	x
Nc1nc(-c2cc(O)ccc2[N+](=O)[O-])cc(-c2ccccc2)c1[N+](=O)[O-]	3	40*	41	50*	18	60*	5	-6	43*	-21	15
O=C(O)CCCCN1C(=O)/C(=C\c2ccc(OCc3ccccc3)c(OCc3ccccc3)c2)SC1=S	4	43*	35	13	1	81*	15	-2	43*	2	0
NC(=O)CC(NC(=O)Cc1ccc(Br)cc1)c1ccc(NCCc2ccc(Cl)cc2)c([N+](=O)[O-])c1 (centres undefined)	3	45*	3	-4	-4	58*	2	-2	33	5	-1
COCCNC(=O)C1(C)CCCN(C(=O)c2cc(OC)c(OC)c(OC)c2)C1 (centres undefined)	-1	-2	-1	-2	x	5	x	x	x	x	x
COc1ccc(CCNc2ccc(C(CC(N)=O)NC(=O)Cc3ccc(Br)cc3)cc2[N+](=O)[O-])cc1 (centres undefined)	5	55*	1	-9	-6	55*	-1	-4	16	-21	-20
O=C1NN(c2ccccc2)C(=O)/C1=C/c1ccc(Sc2cccc3ccccc23)o1	1	14	3	20	1	66*	69*	-2	x	x	x	DNMT1 interf DR=>99
COc1ccc(O)c(C(=O)c2cnn(C(=O)c3ccc(C)cc3)c2)c1	2	96*	-1	23	-3	55*	-1	-3	-3	-34	-11
Cc1ccc(CNC(=O)c2nnn(CC(=O)Nc3cc(C)cc(C)c3)c2N)cc1	-2	58*	14	3	-1	56*	-2	0	51*	-31	-13
CC[C@@H](NC(=O)Cn1cc(C)c(=O)[nH]c1=O)c1ccccc1	-2	2	-1	0	1	0	x	x	x	x	x
Cc1ccc(NC(=O)c2ccc(Br)o2)cc1S(=O)(=O)N(C)C	-2	9	1	5	-2	-9	x	x	x	x	x
Cc1ccc(C2(C(F)(F)F)NC(=O)N3CCN=C3S2)cc1 (centres undefined)	3	22	-5	35	-7	95*	4	5	x	x	x
COc1cc(/C=C(\C#N)C(=O)NCC2CCCO2)cc(OC)c1OC (centres undefined)	2	-4	3	-7	-3	57*	3	4	x	x	x
COc1cccc2c1C(=O)c1c(O)c3c(c(O)c1C2=O)C[C@@](O)(C(C)=O)C[C@@H]3O[C@H]1C[C@H](N)[C@H](O)[C@H](C)O1	-46	-71	11	-72	-11	-164	x	x	x	x	x
COc1ccc(NC(=O)CCn2c(=S)[nH]c3ccccc3c2=O)cc1Cl	23	129*	49*	13	x	54*	3	6	63*	34	-12
SMILES	STEP inh	Rpn11 block	LMPTP inh	SUMO1-SIM PPI	Scp1 inh	DNMT1 block	DNMT1 inh conf	DNMT1 interf	Rpn11 confirm	MMP-2 inh	Thrombin inh	others
CCOc1ccc2ccccc2c1C1NC(=O)NC(C)=C1C(=O)OCCOC (centres undefined)	-1	-2	0	-6	-7	-6	x	x	x	x	x
O=C(N/N=C/c1ccccc1)c1ccc(CN2C(=O)c3cccc4cccc2c34)cc1	10	+	4	-6	40	53*	0	2	199*	-12	-1
OC(CN1CCOCC1)c1ccc(F)cc1 (centres undefined)	-2	-1	-1	0	-1	77*	3	2	x	x	x
CCOC(=O)C1=C(C)N=c2s/c(=C/c3ccc(OCC(=O)O)c(OC)c3)c(=O)n2C1c1ccc(Cl)cc1 (centres undefined)	36	53*	3	7	51*	58*	59*	-1	93*	-10	-7	DNMT1 interf DR=>99
Cc1ccc(CSc2nnc(SCC(=O)N/N=C/c3c[nH]c4ccccc34)s2)cc1	12	112*	32	19	42	62*	14	-2	93*	9	5
Cc1cccc(N=C2NC(=O)/C(=C/C=C/c3ccco3)S2)c1C	4	65*	27	40*	66*	94*	10	3	8	47*	10
O=C(Nc1ccc2c(c1)OCO2)C1CC(=O)N(c2ccc(F)cc2)C1 (centres undefined)	2	5	0	2	-5	-5	x	x	x	x	x

Bioassay records as filed in PubChem.
